Screens deposited in PubChem by SRMLSC.
RAM network inh = inhibitors of the yeast RAM network; AID 868; inhibition, % at 50 µM; hit rate 1.8% among 190,000; S. cerevisiae dse1pr::URA3 reporter, 5-FOA growth OD615, 2 d; analog-sensitive cbk1-as2 kinase mutant strain;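 active = inhibition above a set limit, 3 SD over mean compound inhibition, cut at about 8.4% in these data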;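 note: inhibition rescues growth on 5-FOA so higher OD means more RAM inhibition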
Yeast lifespan up = yeast lifespan extension; S. cerevisiae growth with nicotinamide, OD615; deaD strain in restrictive glucose medium; inhibition of the nicotinamide effect, % at 10 µM; hit rate 0.68% among 130,000; AID 775;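 active = inhibition above a set limit, placed 3 SD over the median of all compounds, cut at about 26% in these data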
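Test system – modified budding yeast, DeaD strain · Compound – single dose 10 µM compound, 0.25% DMSO · Times – culture preincubation 4 h, compound exposure 48 h, both 30 °C · Detection – optical density (absorbance) at 615 nm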
WT yeast gro inh = growth inhibition of WT yeast, mitochondrial fusion screen; mitochondrial fusion phenotypic screen, WT strain; inhibition, % at 10 µM; hit rate 2.1% among 190,000; in the data active = inhibition above about 58%; tested in S. cerevisiae
Yeast growth inh = reduces growth of yeast BB579 in restrictive medium | hit rate 0.51% among 140,000 | inhibition, % at 10 µM | S. cerevisiae BB579 growth, OD615, 48 h;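 active = inhibition above a set limit, 3 SD over the mean compound inhibition, cut at about 44% in these data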
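Material: Saccharomyces cerevisiae DeaD strain BB579, replicative lifespan model yeast; buffer or medium: CSMM-D restrictive synthetic medium containing dextrose (glucose); compound: 10 µM single dose, DMSO 0.25%; timing: 48 h compound exposure at 30 °C after 4 h preincubation; signal: turbidity as optical density at 615 nm; benchmarks: positive control amphotericin B 10 µg/mL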
Hits are given with their value; . = inactive; / = no result given. Only some compounds are listed: those with a hit (about 4.3% of all), similar ones and a draw of the others.

SMILES | RAM network inh | Yeast lifespan up | WT yeast gro inh | Yeast growth inh
Cc1cccc(OCCN2CSC(=S)N(C)C2)c1 | . | . | . | 67
CCOc1ccc2[nH]cc(S(=O)(=O)c3ccc(C)cc3)c(=O)c2c1 | . | / | . | /
CCO[C@H]1OC(C(=O)NCc2ccccc2)=C[C@@H](c2ccc(C(F)(F)F)cc2)[C@@H]1CCCO | . | / | . | /
N#CC(c1ccc(O)cc1)c1ncc(C(F)(F)F)cc1Cl (centres undefined) | . | / | . | /
O=C1CC(c2ccccc2)CC(O)=C1C=NCc1ccc(Cl)cc1 (centres undefined) | . | . | . | .
Cc1ccc(-c2nc3ccccn3c2NC(=O)c2ccco2)cc1 | . | / | . | .
CCOC(=O)c1sc(N)c(C(=O)Nc2ccccc2OC)c1C | . | / | . | /
Cc1cc2cc(C=C(C#N)C#N)c(Cl)nc2cc1C | . | 32 | . | .
O=c1[nH]c(CSc2nnc(Cc3ccccc3)o2)nc2ccccc12 | . | / | . | /
CC(C)NC(=S)N/N=C/c1cccs1 | . | . | . | .
CCOC(=O)CSc1nc2ccccc2c(=O)n1CC | . | . | . | .
O=C(O)CCc1ccc(-c2cccs2)n1CC(=O)Nc1ccccc1C(F)(F)F | . | / | . | /
CN1CCN(NC(=O)c2cccc(Br)c2)CC1 | . | . | . | .
Cc1cccc(OCC(=O)Nc2ccccc2N2CCCCC2)c1 | . | . | . | .
c1ccc(-c2ccc(OCCCn3cncn3)cc2)cc1 | . | . | . | 79.8
CN(CC(=O)O)Cc1nc2ccccc2[nH]1 | . | . | . | .
Cc1cccc(NC(=O)c2ccccc2-c2ccccc2)c1 | . | / | . | /
COc1ccc(-c2cc(-c3ccccc3)n[nH]2)c(O)c1 | . | / | . | /
COc1ccc(C(C)(C)C)cc1NC(=O)Nc1ccc2c(c1)OCO2 | . | . | 68 | .
COC(=O)c1c(NC(=O)CN2CCC3(O)CCCCC3C2c2ccc(OC)cc2OC)sc(C)c1C (centres undefined) | . | . | 59 | .
O=C(CCCn1cc([N+](=O)[O-])cn1)N1CCCCC1 | . | / | . | /
COc1ccc(NC2=Nc3ccccc3N3C2=Nc2c(c(C)nn2-c2ccc(C)cc2)C3c2cccnc2)cc1 (centres undefined) | . | . | . | .
COc1ccccc1C(=O)C1CCCN(C(=O)c2cccnc2SC)C1 (centres undefined) | . | / | . | /
COC(=O)/N=C/c1c(NCc2ccccc2)nc2c(C)cccn2c1=O | . | / | . | /
O=C(c1ccc(-c2ccccc2)cc1)N1CCC(C(=O)N2CCCC2)CC1 | . | . | . | .
SMILES | RAM network inh | Yeast lifespan up | WT yeast gro inh | Yeast growth inh
Clc1ccc(CN2C3=NCCCN3c3ccccc32)cc1Cl | . | / | . | /
c1ccc(Cn2c(CNc3nc4ccccc4n3CCN3CCCCC3)nc3ccccc32)cc1 | . | / | 64 | .
S=C1NCCc2ccc(Cl)cc2C1c1ccccc1 (centres undefined) | . | / | 70.8 | .
N/C(=N\OC(=O)Cc1ccccc1)c1ccccc1Cl | . | / | . | /
O=C(c1cc(C2CC2)nc2ccccc12)N1N=C(C(F)F)CC1(O)C(F)F (centres undefined) | . | / | . | .
COC(=O)c1ccc(C(=O)OC)c(NC(=O)CSc2cccc[n+]2[O-])c1 | . | . | . | 99
Cc1ccccc1N=C(NOCc1ccc(Cl)cc1Cl)c1nonc1N | . | . | 78 | .
CC1CCC(C(C)C)C(OC(=O)COC(=O)c2cccn2C)C1 (centres undefined) | . | . | 74 | .
Cc1cc(C(F)F)n2ncc(C(=O)O)c2n1 | . | . | . | .
Cc1cccc(/C=C2\CCC(=C3SCCCS3)C2=O)c1 | 9.4 | . | . | .
O=C(Nc1nc(-c2cccs2)c(-c2cccs2)s1)C1CCCC1 | . | . | 72 | .
C=CCO/N=C/C1C(=O)CC(C)(C)CC1=O | . | 39.0 | . | .
Cc1cccc(C(=O)NC(NCCc2ccccc2)C(Cl)(Cl)Cl)c1 (centres undefined) | . | . | 58.8 | .
O=C(CCc1ccccc1)NNC(=S)NC(=O)c1ccccc1 | . | . | . | 69
CCOc1ccc(CNC(=O)c2ccc(Sc3ccc(Cl)cc3)c(NC(C)=O)c2)cc1 | . | . | . | .
CCOc1ccccc1NC(=O)C1=C(C)NC(=S)NC1c1cccs1 (centres undefined) | 9.8 | . | . | .
C/C(=N\N=C(/N)SC1CC(=O)N(c2ccccc2)C1=O)c1cccs1 (centres undefined) | . | . | . | .
COc1ccc2nc(N/C(=N/S(=O)(=O)c3cccs3)c3ccccc3Cl)sc2c1 | . | / | . | /
